Test results published in publication PMC8887543 (Nucleic Acids Research, 2022).

Legend:
[1] = system: dT21 (DNA, single strand) TTTTTTTTTTTTTTTTTTTTT; assay: fluorescence light-up; settings: 60 mM KCl; 10 mM Tris-HCl, pH 7.4
MCF-7 cells = assay: BRACO19 displacement in stained cells, confocal imaging; type: cell-based, human; settings: ligand 5 μM, BRACO19 0–15 μM
Method in brief: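 MCF-7 cells were stained with the test compound (5 μM) plus increasing BRACO19 (0–15 μM) for displacement. Images were taken by laser-scanning confocal microscopy with 488 nm excitation. A parallel solution assay followed fluorescence of the compound (5 μM) bound to nucleic acid under the same BRACO19 range.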

[2] = system: G4-DNA (c-MYC promoter, telomeric) versus other nucleic acids; assay: Selectivity screening by induced fluorescence with 20 nucleic acids; type: binding; settings: 5 μM ligand, 18 μM nucleic acid, Tris–HCl pH 7.4, 60 mM KCl
Method in brief: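 For induced-fluorescence selectivity, the test compound (5 μM) was mixed with each nucleic acid (18 μM) in 10 mM Tris–HCl (pH 7.4) with 60 mM KCl. Emission was recorded on a fluorescence spectrometer against compound alone without DNA. Samples were also viewed under 302 nm UV illumination.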

**Q.** How did the binding [1] turn out when `CN1C(=Cc2cc[n+](C)c3ccccc23)Sc2ccccc21` [TO, thiazole orange] was run?
**A.** The binding was “weak”.

**Q.** And the “Fluorescence change in stained cells after BRACO19 treatment” value (MCF-7 cells)?
**A.** The value was “not obvious”.

**Q.** What about the “Selectivity toward G4-DNA structures by induced fluorescence” value [2] of the same compound?
**A.** The value was “non-selective”.
